Series [1] concerns the target Superoxide dismutase [Mn] (Escherichia coli) (UniProt P00448). In words: Inhibition of Escherichia coli Mn-SOD by NBT reduction assay.
Series [2] is described as follows: Selectivity index, ratio of IC50 for mouse J774.2 cells to IC50 for promastigote form of Leishmania infantum MCAN/ES/2001/UCM-10. The format is toxicity. To be noted: J774.2 cells, read-out: Ratio IC50. Summed up: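 J774.2 toxicity: 72 h at the same concentrations, viability by flow cytometry with propidium iodide/fluorescein diacetate; IC50 by linear regression. SI = macrophage IC50/parasite IC50; ratio is compound SI over Glucantime SI.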

A short description of series [3]: Ratio of compound selectivity index to glucantime selectivity index for amastigote form of Leishmania infantum MCAN/ES/2001/UCM-10 infected in J774.2 cells over mouse J774.2 cells. The gist of the method: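 J774.2 macrophages in MEM + 2 mM glutamine + 20% inactivated FCS were infected with stationary-phase promastigotes (10:1) for 24 h at 37 °C, 5% CO2. After washing, compounds were added at […] for 72 h. Amastigote reduction was scored in methanol-fixed, Giemsa-stained preparations; IC50 by regression; triplicates. SI = J774.2 IC50 (72 h flow cytometry)/amastigote IC50; ratio is versus Glucantime SI.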

Series [4] can be described thus: Selectivity index, ratio of IC50 for mouse J774.2 cells to IC50 for axenic amastigote form of Leishmania braziliensis MHOM/BR/1975/M2904. The note with it: J774.2 cells, read-out: Ratio IC50. The series is classed as toxicity. Summed up:
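Axenic amastigotes obtained by 3-day promastigote transformation in supplemented M199 + 10% heat-inactivated FCS, pH 5.4, 37 °C. […] Host toxicity: J774.2, 72 h, PI/FDA flow cytometry. SI = macrophage IC50/axenic amastigote IC50; ratio is compound SI over Glucantime SI.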

In series [5] the test system is Leishmania infantum. Nature of the series: Antileishmanial activity against promastigote form of Leishmania infantum MCAN/ES/2001/UCM-10 assessed as corrugated cytoplasmic membrane at IC25 concentration after 96 hrs by […] electron microscopic analysis. The series is classed as functional, organism-based. The gist of the method: (§1)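 Promastigotes at 5 × 10^5 cells/mL in MTL medium with compound at IC25 for 96 h. Ultrastructure examined by transmission electron microscopy against untreated control parasites.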

Series [6] deals with Leishmania infantum. Nature of the series: Antileishmanial activity against promastigote form of Leishmania infantum MCAN/ES/2001/UCM-10 infected in J774.2 cells assessed as inhibition of number of amastigotes per host cell at IC25 concentration incubated for 12 hrs followed by compound washout measured after 48 hrs by microscopic analysis. The series is classed as functional. The gist of the method:
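J774.2 cells seeded at 1 × 10^4 cells/well on coverslips and cultured 2 days. Infected with promastigotes at 10:1 with drug at IC25 added immediately, for 12 h at 37 °C in 5% CO2. Parasites and drug washed out, then grown 10 days with washing and fresh medium every 48 h. On methanol-fixed, Giemsa-stained slides, % infected cells and amastigotes per infected cell scored from more than 200 host cells. Three determinations.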

Series [7] relates to Leishmania infantum. In words: Antileishmanial activity against promastigote form of Leishmania infantum MCAN/ES/2001/UCM-10 assessed as size reduction at IC25 concentration after 96 hrs by […] electron microscopic analysis. The format is functional, organism-based. Summed up: as §1
Series [8] deals with Leishmania infantum. In words: Antileishmanial activity against promastigote form of Leishmania infantum MCAN/ES/2001/UCM-10 assessed as swollen kinetoplast at IC25 concentration after 96 hrs by […] electron microscopic analysis relative to control. The series is classed as functional, organism-based. The gist of the method: as §1
For series [9], the system named is Leishmania infantum. Nature of the series: Antileishmanial activity against promastigote form of Leishmania infantum MCAN/ES/2001/UCM-10 assessed as high electro density at IC25 concentration after 96 hrs by […] electron microscopic analysis. The series is classed as functional, organism-based. The gist of the method: as §1
Series [10] relates to Leishmania infantum. Nature of the series: Antileishmanial activity against promastigote form of Leishmania infantum MCAN/ES/2001/UCM-10 assessed as vacuoles in cytoplasm at IC25 concentration after 96 hrs by […] electron microscopic analysis relative to control. The series is classed as functional, organism-based. Summed up:
as §1

Series [11] concerns Leishmania infantum. In words: Antileishmanial activity against promastigote form of Leishmania infantum MCAN/ES/2001/UCM-10 assessed as death-like aspect vesicles at IC25 concentration after 96 hrs by […] electron microscopic analysis relative to control. The format is functional, organism-based. Summed up: as §1
For series [12], the system named is Leishmania infantum. In words: Antileishmanial activity against promastigote form of Leishmania infantum MCAN/ES/2001/UCM-10 assessed as swollen mitochondria at IC25 concentration after 96 hrs by […] electron microscopic analysis relative to control. The series is classed as functional, organism-based. Summed up: as §1
For series [13], the system named is Leishmania braziliensis. In words: Antileishmanial activity against promastigote form of Leishmania braziliensis MHOM/BR/1975/M2904 assessed as swollen parasites at IC25 concentration after 96 hrs by MET microscopic analysis. The format is functional. The note with it: MHOM/BR/75/M2904. The gist of the method: as §1
For series [14], the system named is Leishmania braziliensis. In words: Antileishmanial activity against promastigote form of Leishmania braziliensis MHOM/BR/1975/M2904 assessed as disorganized flagellum at IC25 concentration after 96 hrs by MET microscopic analysis. To be noted: MHOM/BR/75/M2904. The format is functional. The gist of the method:
as §1

Series [15] concerns Leishmania braziliensis. Nature of the series: Antileishmanial activity against promastigote form of Leishmania braziliensis MHOM/BR/1975/M2904 assessed as small vacuoles at IC25 concentration after 96 hrs by MET microscopic analysis. The series is classed as functional. The note with it: MHOM/BR/75/M2904. The gist of the method: as §1
For series [16], the system named is Leishmania braziliensis. Nature of the series: Antileishmanial activity against promastigote form of Leishmania braziliensis MHOM/BR/1975/M2904 assessed as structural disruptions at IC25 concentration after 96 hrs by MET microscopic analysis. The format is functional. The note with it: MHOM/BR/75/M2904. The gist of the method: as §1
In series [17] the test system is Leishmania braziliensis. In words: Antileishmanial activity against promastigote form of Leishmania braziliensis MHOM/BR/1975/M2904 assessed as disorganized flagellar pocket at IC25 concentration after 96 hrs by MET microscopic analysis. The format is functional. The note with it: MHOM/BR/75/M2904. Summed up: as §1
In series [18] the test system is Leishmania braziliensis. In words: Antileishmanial activity against promastigote form of Leishmania braziliensis MHOM/BR/1975/M2904 assessed as empty vacuoles at IC25 concentration after 96 hrs by MET microscopic analysis. The note with it: MHOM/BR/75/M2904. The format is functional. Summed up:
as §1

In series [19] the test system is Leishmania infantum. In words: Antileishmanial activity against promastigote form of Leishmania infantum MCAN/ES/2001/UCM-10 assessed as mortality at IC25 concentration after 96 hrs by […] electron microscopic analysis. The series is classed as functional, organism-based. The gist of the method: as §1
For series [20], the system named is Leishmania braziliensis. Nature of the series: Antileishmanial activity against promastigote form of Leishmania braziliensis MHOM/BR/1975/M2904 assessed as lipid natured cytoplasm at IC25 concentration after 96 hrs by MET microscopic analysis. The series is classed as functional. To be noted: MHOM/BR/75/M2904. Summed up:
as §1

The test system of series [21] is Leishmania infantum. Nature of the series: Antileishmanial activity against promastigote form of Leishmania infantum MCAN/ES/2001/UCM-10 assessed as cytoplasmic membrane disruption at IC25 concentration after 96 hrs by […] electron microscopic analysis relative to control. The format is functional, organism-based. The gist of the method:
as §1

Series [22] deals with Leishmania infantum. Nature of the series: Inhibition of promastigote form Leishmania infantum MCAN/ES/2001/UCM-10 Fe-SOD at 5 uM by NBT reduction assay relative to control. Summed up: (§2)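 Promastigotes sonicated in sucrose/Tris-HCl/EDTA buffer, pH 7.8, and centrifuged. Protein precipitating at 35–85% ammonium sulphate desalted into 20 mM potassium phosphate with 1 mM EDTA, pH 7.8. Protein measured by Bradford. Fe-SOD activity read spectrophotometrically as inhibition of NBT reduction by superoxide, with compounds at 0.1–50. IC50 by linear regression of Kc values; three determinations; Newman-Keuls test vs control homogenate.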

Series [23] deals with Leishmania infantum. In words: Antileishmanial activity against promastigote form of Leishmania infantum MCAN/ES/2001/UCM-10 assessed as disorganized cytoplasm at IC25 concentration after 96 hrs by […] electron microscopic analysis relative to control. The format is functional, organism-based. Summed up: as §1
The subject of series [24] is Leishmania braziliensis MHOM/BR/75/M2904. In words: Inhibition of promastigote form Leishmania braziliensis MHOM/BR/1975/M2904 Fe-SOD at 12.5 uM by NBT reduction assay relative to control. The gist of the method:
as §2

Molecules are shown by their SMILES. The source made the active and inactive calls. No cut-off for these calls is given here.

Chain of Superoxide dismutase [Mn] (Escherichia coli) (P00448 whole entry, looked up): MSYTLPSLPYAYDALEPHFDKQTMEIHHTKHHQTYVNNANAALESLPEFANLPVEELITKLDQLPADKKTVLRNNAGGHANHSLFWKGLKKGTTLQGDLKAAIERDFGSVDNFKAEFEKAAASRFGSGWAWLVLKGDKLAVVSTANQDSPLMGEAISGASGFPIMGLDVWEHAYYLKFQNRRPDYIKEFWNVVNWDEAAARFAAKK

`Br.NCCN1CCNCc2cccc(n2)CNCC1`: the midpoint of inhibition in series [1], the IC50, lay at 381 µM. The selectivity ratio amounted to 12.2 in [2] and 14.5 in [4]. Besides, in [3], the Ratio is reported as 18.
`Cl.c1cc2nc(c1)CNCCN(CCNCc1cccc3ccccc13)CCNC2`: the outcome in the series with Leishmania infantum [5], in the series with Leishmania infantum [7], with Leishmania infantum [8], in the series on Leishmania infantum [9], in the series on Leishmania infantum [10] and in the series with Leishmania infantum [11] was Active. The result in the series with Leishmania infantum [12] was Active. For the same compound, in the series with Leishmania infantum [6], the “inhibition (INH)” value came to 71%. Besides, the midpoint of inhibition in series [1], the IC50, lay at 408 µM. Moreover, the values for the selectivity ratio in [2] and in [4] were 18.8 and 14.7, respectively. Also, the Ratio in series [3] is 42.
On to `Cl.c1ccc(CNCCN2CCNCc3cccc(n3)CNCC2)nc1`, for which the result with Leishmania braziliensis [13], with Leishmania braziliensis [14], in the series with Leishmania braziliensis [15], in the series with Leishmania braziliensis [16], in the series on Leishmania braziliensis [17] and with Leishmania braziliensis [18] was Active. For the same compound, the outcome in the series with Leishmania infantum [19] and in the series with Leishmania braziliensis [20] was Active. Also, the “inhibition (INH)” value in the series with Leishmania infantum [6] came to 67%. The concentration for half-maximal inhibition (IC50) (as a rule, the concentration that inhibits the measured activity by half) in [1] amounted to 179 µM. The selectivity ratio in [2] was 16.4; in [4], 15.9. In [3], the Ratio worked out at 26.
For the compound `Cl.c1cncc(CNCCN2CCNCc3cccc(n3)CNCC2)c1`, the outcome in the series with Leishmania infantum [5], in the series with Leishmania infantum [7], with Leishmania infantum [8], in the series on Leishmania infantum [9], in the series on Leishmania infantum [21] and in the series on Leishmania infantum [12] was Active. Also, the result with Leishmania infantum [23] was Active. For the same compound, the “inhibition (INH)” value with Leishmania infantum [6] was found to be 77%. In addition, the inhibition (in the series with Leishmania infantum [22]; in series [24]) was 100% in each case. For the same compound, the concentration for half-maximal inhibition (IC50) in series [1] amounted to 641 µM. In addition, the selectivity ratio in series [2] is 24.9; in [4] it was 19.6. Moreover, the Ratio in series [3] was 149.

These data come from ChEMBL document CHEMBL2331406, “In vitro activity of scorpiand-like azamacrocycle derivatives in promastigotes and intracellular amastigotes of Leishmania infantum and Leishmania braziliensis” (Eur J Med Chem, 2013).
